26 compounds from ChEMBL document CHEMBL2163252, “Azapeptide analogues of the growth hormone releasing peptide 6 as cluster of differentiation 36 receptor ligands with reduced affinity for the growth hormone secretagogue receptor 1a” (J Med Chem, 2012) can be followed below.

As usually defined, the IC50 is the midpoint of a concentration-inhibition curve. A high value points to lower potency.

Starred links: 1 amine or outer side, 2 acyl side, 3 side chain; linkers in the order of their positions; H or OH if unused. Non-standard residues stand in square brackets, D forms with d. Residues, ends and D or L forms follow the SMILES beside them. dTrp(2-Me) = Cc1[nH]c2ccccc2c1C[C@@H](N)C(=O)O; azaTyr = O=C(N(Cc1ccc(O)cc1)N[*:1])[*:2]; azaPhe = O=C(N(Cc1ccccc1)N[*:1])[*:2]; X1 = O=C(N(CCc1ccccc1)N[*:1])[*:2]; azaLeu = CC(C)CN(N[*:1])C(=O)[*:2]; azaPro = O=C(N1CCCN1[*:1])[*:2]; Aib = CC(C)(N)C(=O)O; azaGly = NNC(=O)O

The target of one experiment is Platelet glycoprotein 4 (Rattus norvegicus, UniProt Q07969). As to the kind of experiment: Displacement of photoactivatable [125I]-Tyr-Bpa-Ala-Hexarelin from CD36 in Sprague-Dawley rat cardiac membranes incubated for 60 mins by densitometry. It is filed as cell membranes, Membrane.
Platelet glycoprotein 4, sequence (Q07969 whole entry): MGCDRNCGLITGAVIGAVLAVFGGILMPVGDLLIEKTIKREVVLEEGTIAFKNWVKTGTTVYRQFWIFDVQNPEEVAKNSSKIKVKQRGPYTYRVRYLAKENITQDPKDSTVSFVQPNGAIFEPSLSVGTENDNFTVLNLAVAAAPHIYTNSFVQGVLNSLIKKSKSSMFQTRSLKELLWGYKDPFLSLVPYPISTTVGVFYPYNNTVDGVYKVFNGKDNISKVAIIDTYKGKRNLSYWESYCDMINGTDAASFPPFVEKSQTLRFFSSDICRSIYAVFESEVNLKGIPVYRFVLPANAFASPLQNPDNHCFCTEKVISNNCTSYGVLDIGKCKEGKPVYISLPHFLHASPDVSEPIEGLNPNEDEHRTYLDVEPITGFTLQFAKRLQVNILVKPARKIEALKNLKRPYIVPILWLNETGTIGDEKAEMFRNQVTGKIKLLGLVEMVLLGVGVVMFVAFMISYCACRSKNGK
Experiment [1] concerns the target Growth hormone secretagogue receptor type 1 (Homo sapiens, UniProt Q92847). In words: Displacement of [125I]ghrelin expressed in LLC-PK1 cells incubated for 1 hr by gamma counting method. The format is cell-based. The method, boiled down:
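Membranes from LLC-PK1 cells transiently transfected with GHS-R1a (CaPO₄; harvested 24 h later; freeze/thaw lysis, 10000g), 10 μg protein/tube. Incubated with ¹²⁵I-ghrelin (40,000 cpm) and competitor 10⁻¹² to 10⁻⁵ M, 1 h at RT, in Tris/MgCl₂/EDTA/bacitracin buffer pH 7.3. Nonspecific binding set with 10⁻⁵ M competitor. Bound separated by filtration on PEI-soaked GF/C filters, gamma counted.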
Background: Displacement assays read how much labelled ligand stays bound in the presence of the test substance.

Growth hormone secretagogue receptor type 1, sequence (Q92847 whole entry): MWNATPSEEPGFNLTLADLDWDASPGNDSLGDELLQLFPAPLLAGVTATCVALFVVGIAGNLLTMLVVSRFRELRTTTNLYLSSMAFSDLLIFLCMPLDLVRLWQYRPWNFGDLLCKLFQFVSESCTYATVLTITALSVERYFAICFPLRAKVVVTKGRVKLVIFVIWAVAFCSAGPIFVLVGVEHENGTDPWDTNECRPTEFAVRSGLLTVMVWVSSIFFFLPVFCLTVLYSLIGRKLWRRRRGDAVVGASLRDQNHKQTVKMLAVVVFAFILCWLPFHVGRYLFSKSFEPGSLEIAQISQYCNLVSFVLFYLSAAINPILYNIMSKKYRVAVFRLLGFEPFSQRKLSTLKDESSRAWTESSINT

In the case of `C[C@H](NC(=O)N(Cc1cccc2ccccc12)NC(=O)C(N)Cc1cnc[nH]1)C(=O)N[C@@H](Cc1c[nH]c2ccccc12)C(=O)N[C@H](Cc1ccccc1)C(=O)N[C@@H](CCCCN)C(N)=O` (stereo partly drawn), the IC50 on Platelet glycoprotein 4 was > 10 µM.

For `C[C@H](NC(=O)[C@@H](Cc1c[nH]c2ccccc12)NC(=O)[C@@H](N)Cc1cnc[nH]1)C(=O)N[C@@H](Cc1c[nH]c2ccccc12)C(=O)N1CCCN1C(=O)N[C@@H](CCCCN)C(N)=O` (H-H[dW]AW[azaPro]K-NH2), the IC50 (at Platelet glycoprotein 4; in experiment [1]) was > 10 µM each time.

With `C[C@H](NC(=O)[C@@H](Cc1ccccc1)NC(=O)N(Cc1ccccc1)NC(=O)[C@H](C)NC(=O)[C@@H](Cc1c[nH]c2ccccc12)NC(=O)[C@@H](N)Cc1cnc[nH]1)C(N)=O` (H-H[dW]A[azaPhe][dF]A-NH2), the IC50 (at Platelet glycoprotein 4; in experiment [1]) was > 10 µM throughout.

Consider `C[C@H](N)C(=O)NN(Cc1ccc(O)cc1)C(=O)N[C@@H](C)C(=O)N[C@@H](Cc1c[nH]c2ccccc12)C(=O)N[C@H](Cc1ccccc1)C(=O)N[C@@H](CCCCN)C(N)=O` (H-A[azaTyr]AW[dF]K-NH2), for which the IC50 at Platelet glycoprotein 4 was 36.9 µM; in experiment [1], > 10 µM.

Turning to `CC(C)CN(NC(=O)[C@@H](Cc1c[nH]c2ccccc12)NC(=O)[C@@H]1CCCN1)C(=O)N[C@@H](Cc1c[nH]c2ccccc12)C(=O)N[C@H](Cc1ccccc1)C(=O)N[C@@H](CCCCN)C(N)=O`, the IC50 on Platelet glycoprotein 4 stood at 7.97 µM; in experiment [1], 1.17 µM.

In the case of `C[C@H](NC(=O)[C@@H](Cc1ccccc1)NC(=O)[C@H](Cc1c[nH]c2ccccc12)NC(=O)[C@H](C)NC(=O)N(Cc1ccccc1)NC(=O)[C@@H](N)Cc1cnc[nH]1)C(N)=O` (H-H[azaPhe]AW[dF]A-NH2), the IC50 at Platelet glycoprotein 4 was > 10 µM.

On to `CC(C)CN(NC(=O)[C@@H](Cc1c[nH]c2ccccc12)NC(=O)[C@@H](N)Cc1cnc[nH]1)C(=O)N[C@@H](Cc1c[nH]c2ccccc12)C(=O)N[C@H](C)C(=O)N[C@@H](CCCCN)C(N)=O` (H-H[dW][azaLeu]W[dA]K-NH2), for which the IC50 at Platelet glycoprotein 4 is 9.48 µM; in experiment [1], > 10 µM.

As to `CC(C)CN(NC(=O)[C@H](C)NC(=O)[C@@H](Cc1c[nH]c2ccccc12)NC(=O)[C@@H](N)Cc1cnc[nH]1)C(=O)N[C@H](Cc1ccccc1)C(=O)N[C@@H](CCCCN)C(N)=O` (H-H[dW]A[azaLeu][dF]K-NH2), at Platelet glycoprotein 4, the IC50 was > 10 µM.

`C[C@H](NC(=O)N(Cc1ccccc1)NC(=O)[C@@H](N)Cc1cnc[nH]1)C(=O)N[C@@H](Cc1c[nH]c2ccccc12)C(=O)N[C@H](C)C(=O)N[C@@H](CCCCN)C(N)=O` (H-H[azaPhe]AW[dA]K-NH2): the IC50 (on Platelet glycoprotein 4; in experiment [1]) was > 10 µM throughout.

For `C[C@H](NC(=O)N(Cc1ccc(O)cc1)NC(=O)[C@@H](N)Cc1cnc[nH]1)C(=O)N[C@@H](Cc1c[nH]c2ccccc12)C(=O)N[C@H](C)C(=O)N[C@@H](CCCCN)C(N)=O` (H-H[azaTyr]AW[dA]K-NH2), the IC50 (on Platelet glycoprotein 4; in experiment [1]) was > 10 µM throughout.

In the case of `C[C@H](NC(=O)[C@@H](Cc1c[nH]c2ccccc12)NC(=O)[C@@H](N)Cc1cnc[nH]1)C(=O)N1CCCN1C(=O)N[C@H](Cc1ccccc1)C(=O)N[C@@H](CCCCN)C(N)=O` (H-H[dW]A[azaPro][dF]K-NH2), the IC50 (on Platelet glycoprotein 4; in experiment [1]) was > 10 µM in each case.

Take `C[C@H](NC(=O)[C@H](C)NC(=O)N(Cc1ccccc1)NC(=O)C(N)Cc1cnc[nH]1)C(=O)N[C@H](Cc1ccccc1)C(=O)N[C@@H](CCCCN)C(N)=O` (stereo partly drawn): the IC50 (at Platelet glycoprotein 4; in experiment [1]) was > 10 µM each time.

On to `C[C@H](NC(=O)[C@@H](C)NC(=O)[C@@H](N)Cc1cnc[nH]1)C(=O)NN(Cc1ccccc1)C(=O)N[C@H](Cc1ccccc1)C(=O)N[C@@H](CCCCN)C(N)=O` (H-H[dA]A[azaPhe][dF]K-NH2), for which the concentration for half-maximal inhibition (IC50) (at Platelet glycoprotein 4; in experiment [1]) was > 10 µM each time.

Take `CC(C)CN(NC(=O)[C@@H](Cc1c[nH]c2ccccc12)NC(=O)[C@@H](N)Cc1cnc[nH]1)C(=O)N[C@@H](Cc1c[nH]c2ccccc12)C(=O)N[C@H](Cc1ccccc1)C(N)=O`: the IC50 turned out to be 9.01 µM at Platelet glycoprotein 4 and 4.55 µM in experiment [1].

Turning to `C[C@H](NC(=O)[C@@H](Cc1ccccc1)NC(=O)[C@H](Cc1c[nH]c2ccccc12)NC(=O)NNC(=O)[C@@H](Cc1c[nH]c2ccccc12)NC(=O)[C@@H](N)Cc1cnc[nH]1)C(N)=O` (H-H[dW][azaGly]W[dF]A-NH2), at Platelet glycoprotein 4, the IC50 was > 10 µM.

As for `Cc1[nH]c2ccccc2c1C[C@@H](NC(=O)[C@@H](N)Cc1cnc[nH]1)C(=O)N[C@@H](C)C(=O)N[C@@H](Cc1c[nH]c2ccccc12)C(=O)N[C@H](Cc1ccccc1)C(=O)N[C@@H](CCCCN)C(N)=O` [EXAMORELIN] (H-H[dTrp(2-Me)]AW[dF]K-NH2), in experiment [1], the IC50 came to 0.0159 µM.

As for `C[C@H](NC(=O)[C@@H](Cc1c[nH]c2ccccc12)NC(=O)[C@@H](N)Cc1c[nH]cn1)C(=O)N[C@@H](Cc1c[nH]c2ccccc12)C(=O)N[C@H](Cc1ccccc1)C(=O)N[C@@H](CCCCN)C(N)=O` (H-H[dW]AW[dF]K-NH2), the IC50 on Platelet glycoprotein 4 stood at 1.82 µM.

In the case of `CC(C)CN(NC(=O)[C@@H](Cc1c[nH]c2ccccc12)NC(=O)[C@H](C)N)C(=O)N[C@@H](Cc1c[nH]c2ccccc12)C(=O)N[C@H](Cc1ccccc1)C(=O)N[C@@H](CCCCN)C(N)=O`, the IC50 at Platelet glycoprotein 4 came to 6.66 µM. This IC50 is about 3.7-fold higher than that of the compound before.

Regarding `NCCCC[C@H](NC(=O)[C@@H](Cc1ccccc1)NC(=O)[C@H](Cc1c[nH]c2ccccc12)NC(=O)N1CCCN1C(=O)[C@@H](Cc1c[nH]c2ccccc12)NC(=O)[C@@H](N)Cc1cnc[nH]1)C(N)=O` (H-H[dW][azaPro]W[dF]K-NH2), the values for the half-inhibitory concentration (IC50) (on Platelet glycoprotein 4; in experiment [1]) were 9.81 µM and > 10 µM, respectively.

On to `C[C@H](NC(=O)N1CCCN1C(=O)[C@@H](N)Cc1cnc[nH]1)C(=O)N[C@@H](Cc1c[nH]c2ccccc12)C(=O)N[C@H](Cc1ccccc1)C(=O)N[C@@H](CCCCN)C(N)=O`, for which the IC50 (at Platelet glycoprotein 4; in experiment [1]) was > 10 µM each time.

As for `Cc1[nH]c2ccccc2c1C[C@@H](NC(=O)[C@@H](Cc1c(C)[nH]c2ccccc12)NC(=O)C(C)(C)N)C(N)=O` (H-[Aib]-[dTrp(2-Me)]-[dTrp(2-Me)]-NH2), the IC50 was > 10 µM on Platelet glycoprotein 4 and 0.0629 µM in experiment [1].

Turning to `C[C@H](NC(=O)[C@H](C)NC(=O)N(Cc1ccc(O)cc1)NC(=O)C(N)Cc1cnc[nH]1)C(=O)N[C@H](Cc1ccccc1)C(=O)N[C@@H](CCCCN)C(N)=O` (stereo partly drawn), the IC50 (on Platelet glycoprotein 4; in experiment [1]) was > 10 µM throughout.

With `C[C@H](NC(=O)NNC(=O)[C@@H](Cc1c[nH]c2ccccc12)NC(=O)[C@@H](N)Cc1cnc[nH]1)C(=O)N[C@H](Cc1ccccc1)C(=O)N[C@@H](CCCCN)C(N)=O` (H-H[dW][azaGly]A[dF]K-NH2), the IC50 (at Platelet glycoprotein 4; in experiment [1]) was > 10 µM in each case.

Consider `CC(C)CN(NC(=O)[C@@H](Cc1c[nH]c2ccccc12)NC(=O)[C@@H](C)N)C(=O)N[C@@H](Cc1c[nH]c2ccccc12)C(=O)N[C@H](Cc1ccccc1)C(=O)N[C@@H](CCCCN)C(N)=O`, for which the IC50 at Platelet glycoprotein 4 was 13.3 µM. This lies in the double-digit micromolar range.

On to `C[C@H](NC(=O)[C@@H](Cc1c[nH]c2ccccc12)NC(=O)[C@@H](N)Cc1cnc[nH]1)C(=O)NN(CCc1ccccc1)C(=O)N[C@H](Cc1ccccc1)C(=O)N[C@@H](CCCCN)C(N)=O` (H-H[dW]A[X1][dF]K-NH2), for which, on Platelet glycoprotein 4, the IC50 was > 10 µM.

For the compound `CC(C)CN(NC(=O)[C@@H](C)NC(=O)[C@@H](N)Cc1cnc[nH]1)C(=O)N[C@@H](Cc1c[nH]c2ccccc12)C(=O)N[C@H](Cc1ccccc1)C(=O)N[C@@H](CCCCN)C(N)=O` (H-H[dA][azaLeu]W[dF]K-NH2), the concentration for half-maximal inhibition (IC50) (at Platelet glycoprotein 4; in experiment [1]) was > 10 µM throughout.
